XBP1 UPR activ – activators of adaptive XBP1 UPR arm, primary screen, cell-based, CHO-XBP1 luciferase reporter, luminescence, uHTS; IRE1-XBP1 UPR activation; percent of tunicamycin response, DMSO as zero; activation, % at 20 µM; 0.33% of 330,000 active; AID 463104, 2010;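 active means versus positive control, 20 µM dose yields 30% or more activation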;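 further: 100% = tunicamycin at 10 µg/mL and 0% = DMSO only wells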
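Material: CHO cell line with stable XBP1 luciferase reporter; buffer or medium: F12 medium containing 10% fetal bovine serum; compound: single point, 20 µM final compound, 1% DMSO; incubation: 6 h treatment, 37 °C; measured by: glow luminescence from Steady-Glo reagent; evaluation: activation, % of tunicamycin; control set: tunicamycin high, DMSO low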
NOD2-RIPK2 inh – NOD2-RIPK2 binding disruptors in cells, primary screen, fluorescence, CHO cells, BLA complementation. 0.38% of 360,000 active. AID 624267, 2012. CCF4 ratio. inhibition, % at 4.98 µM; in the data active means inhibition above about 21%;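 further: 0% = vehicle only and 100% = reference blocker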
Target sequence (O43353 whole entry, looked up): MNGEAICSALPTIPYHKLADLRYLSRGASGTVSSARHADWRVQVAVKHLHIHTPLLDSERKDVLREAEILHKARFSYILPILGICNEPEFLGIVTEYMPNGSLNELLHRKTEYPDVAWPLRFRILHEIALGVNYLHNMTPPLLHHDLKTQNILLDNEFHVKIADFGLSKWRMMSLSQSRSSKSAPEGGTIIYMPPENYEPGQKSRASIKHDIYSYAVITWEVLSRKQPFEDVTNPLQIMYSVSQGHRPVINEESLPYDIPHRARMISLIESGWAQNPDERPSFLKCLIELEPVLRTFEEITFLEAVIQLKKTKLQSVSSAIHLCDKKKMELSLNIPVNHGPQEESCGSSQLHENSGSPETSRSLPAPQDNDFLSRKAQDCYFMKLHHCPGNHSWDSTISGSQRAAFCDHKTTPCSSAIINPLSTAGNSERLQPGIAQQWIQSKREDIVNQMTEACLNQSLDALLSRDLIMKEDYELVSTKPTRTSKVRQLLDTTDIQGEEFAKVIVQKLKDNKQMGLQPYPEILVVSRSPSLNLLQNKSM
TLR9-MyD88 block – inhibitors of TLR9-MyD88 association in cells, primary screen, cell-based, CHO, BLA complementation, fluorescence; Toll-like receptor 9 (Homo sapiens) + Myeloid differentiation primary response protein …; CCF4 FRET ratio; inhibition, % at 4.98 µM; 0.21% of 340,000 active;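 active means inhibition above the mean over all tested compounds plus 3 SD, cut at about 21% in these data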;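 further: 0% = DMSO only wells and 100% = clavulanate BLA inhibitor control wells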
CHOP inhibitor – inhibitors of CHOP promoter induction, primary screen, cell-based, unfolded protein response, luciferase reporter; inhibition, % at 10 µM; CHO-K1 CHOP-promoter luciferase, tunicamycin-induced, 15-18 h; AID 2732, 2010; 3.8% of 220,000 active;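 active means compounds that reduced the stress-induced luciferase reporter signal by more than about 70% of percent inhibition, limit read from the data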;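 further: 0% = tunicamycin plus vehicle and 100% = wells without tunicamycin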
TLR4 MyD88 comp – inhibitors of TLR4-MyD88 association in cells, primary screen, cell-based, HeLa CL3-4, BLA complementation, FRET ratio. inhibition, % at 8.4 µM. Toll-like receptor 4 (Homo sapiens) + Myeloid differentiation primary response protein …. HeLa CL3-4 TLR4/MyD88 BLA complementation. 0.18% of 200,000 active; in the data active means inhibition above about 25%;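 further: 0% = vehicle and 100% = reference inhibitor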
UPR CHOP act – activators of apoptotic CHOP UPR arm, primary screen, cell-based, CHO-CHOP luciferase reporter, luminescence, uHTS. UPR activation; percent of tunicamycin response over DMSO baseline. activation, % at 10 µM. 0.34% of 330,000 active. AID 449763, 2010;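 active means at 10 µM dose, activation of 40% or more, normalized to positive control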;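 further: 100% = tunicamycin at 10 µg/mL and 0% = DMSO alone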
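System: CHO-CHOP luciferase reporter cell line | Buffer or medium: F12 medium containing 10% fetal bovine serum | Doses: One dose, 10 µM in 0.5% DMSO | Times: 6 h compound exposure at 37 °C after overnight seeding | Signal: Luciferase luminescence | Read-out: % activation vs tunicamycin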
Active calls of the source: *; nt = no result shown. This excerpt belongs to a sample that is enriched for hits.

SMILES	XBP1 UPR activ	NOD2-RIPK2 inh	TLR9-MyD88 block	CHOP inhibitor	TLR4 MyD88 comp	UPR CHOP act
CSc1ccc(Cl)c(C(=O)Nc2ccc(Cl)cn2)c1	2	6	-3	9	-1	-1
c1ccc2nc(-c3ccc(N4CCOCC4)cc3)ccc2c1	-7	0	-1	90*	-1	-9
CN(C(=O)c1ccccc1)c1nc2ccccc2s1	-10	-3	-7	72*	-4	-2
CC1(C(=O)NCc2ccccc2)CSCC(=O)N1CCOc1ccccc1 (stereo not given)	nt	-7	nt	nt	nt	nt
Cc1ccc(CN(C)C(=O)CCNS(=O)(=O)c2ccccc2)o1	-2	0	2	nt	nt	-1
O=C(N/N=C/c1ccccc1O)NC12CC3CC(CC(C3)C1)C2	8	5	5	nt	nt	4
CCN(CCNC(=O)C1CCN(Cc2nc(-c3cccc(Cl)c3)oc2C)CC1)c1ccccc1	6	9	4	95*	9	0
Nc1c(C(=O)OCC2CCCO2)c2nc3ccccc3nc2n1-c1ccc2c(c1)OCCO2 (stereo not given)	-7	nt	nt	46	21	-4
CCN(CC)c1nc(C)c2c(c1C#N)CC(C)(C)OC2	-5	-1	7	74*	-3	1
O=C1c2ccccc2C(c2nnnn2-c2ccc3c(c2)OCCO3)N1CCCN1CCOCC1 (stereo not given)	nt	-2	nt	nt	nt	nt
CCc1ccc(NS(=O)(=O)c2ccc(OC)c(C)c2)cc1	0	-7	-6	85*	4	-1
CCOc1ccc(-c2nc(N)ncc2-c2ccc(OC)cc2)c(O)c1	-3	2	0	44	6	-1
COc1cccc(N=Nc2c(N)[nH]n3c(=O)cc(-c4ccccc4)nc23)c1	-1	4	-3	67	1	9
CCN=c1scc(-c2ccc(F)cc2)n1/N=C/c1ccccn1	10	4	-5	5	-13	3
CCn1c(=O)c(C(=O)NC(C)C)c(O)c2ccccc21	-1	-1	-5	72*	-2	0
COCCNC(=O)C1CCCN(C(=O)/C=C/c2ccccc2)CC1 (stereo not given)	nt	-4	nt	nt	nt	nt
Cc1cccc(CSCCNC(=O)COc2ccc(Cl)cc2)c1	-4	5	-2	87*	-3	-2
CS(=O)(=O)N(CC(=O)N/N=C/c1cccc2c1OCCO2)c1ccccc1Br	-4	-2	-3	16	9	-1
Cc1cc(Nc2ccccc2)c2c([N+](=O)[O-])c(C)cc(C)c2n1	6	-4	-3	92*	0	-3
COc1ccc(/C=C/C(=O)O)cc1	-3	-13	5	nt	nt	-3
CC(C)(C)c1cc(CCC(=O)NNC(=S)NC(=O)c2ccccc2)cc(C(C)(C)C)c1O	23	5	3	109*	-3	20
COc1ccc(NC(=O)CN(c2ccc(C(C)C)cc2)S(=O)(=O)c2c(C)noc2C)cc1OC	-1	-10	-2	71*	-3	4
Cc1c(C)n(C(=O)CSc2nc3ccccc3[nH]2)c2ccccc12	-1	-4	1	80*	-7	-3
Cc1nc2ccc(NS(=O)(=O)c3ccc(F)c(C)c3)cc2[nH]1	-5	-8	-7	nt	nt	-2
O=C(Nc1ccc(-c2nc3ccccc3o2)c(O)c1)c1cc(-n2cnnc2)ccc1Cl	13	1	-5	92*	-7	7
SMILES	XBP1 UPR activ	NOD2-RIPK2 inh	TLR9-MyD88 block	CHOP inhibitor	TLR4 MyD88 comp	UPR CHOP act
CC(=O)Nc1sc(C)c(C)c1C(=O)OCC(=O)Nc1ccccc1C(F)(F)F	nt	-16	-9	nt	nt	nt
COc1ccc(-c2cc(C(F)(F)F)nc(NCc3cccs3)n2)cc1	-1	-14	-7	18	-17	1
CCOC(=O)c1nnn(-c2nonc2-n2cccc2)c1CN1CCCCC1	1	-5	2	87*	-6	4
S=C(Nc1ccc(Nc2ccccc2)cc1)NC1CCCCCC1	0	-2	8	80*	5	3
COc1cc(NC(=O)N2CCc3nc(Nc4cc(Cl)cc(Cl)c4)ncc3C2)cc(OC)c1OC	nt	-5	nt	nt	nt	nt
CC(=O)c1cc(CN2CCN(C3CCN(C(C)C)CC3)C(CCO)C2)cs1 (stereo not given)	-3	7	-9	-14	-13	-1
C#CCOCCOCCOCCNc1nc(N2CCN(C(=O)CCCCCCCCCCNC(=O)[C@H](CO)n3cc(CCCSC)nn3)CC2)nc(N2CCN(C(=O)CCCCCCCCCCNC(=O)[C@H](CCCN=C(N)N)n3cc(C[C@@H](C)CC)nn3)CC2)n1	1	21*	7	nt	nt	1
O=C(NC1CCCCC1)C(c1cccnc1)N(C(=O)CCl)c1cccc(Cl)c1 (stereo not given)	-6	-4	-2	109*	17	9
O=C(Nc1ccccc1)c1sc(Cl)nc1-c1ccccc1	2	1	-14	9	5	2
CC(=Nc1cccc(C)c1)c1sc2ccccc2c1O	1	1	-1	77*	1	2
CCN(CCNC(=O)C1CCN(Cc2nc(-c3ccc(Cl)cc3)oc2C)CC1)c1ccccc1	19	-7	-1	85*	-1	2
Cc1[nH]c2ccccc2c1N=Nc1ccc(F)cc1	5	3	4	90*	-5	4
CC(C)(C)NC(=O)NC(=O)CN1CCN(c2ncc(C(F)(F)F)cc2Cl)CC1	-3	-19	3	78*	-2	-2
O=c1ccn([C@@H]2O[C@H](CNCc3c(OCc4ccccc4F)ccc4ccccc34)[C@@H](O)[C@H]2O)c(=O)[nH]1	nt	0	nt	nt	nt	nt
CCOc1cccc(-c2nn(-c3ccccc3)cc2/C=C(/C#N)C(=O)NCCCn2ccnc2)c1	12	2	3	95*	-5	8
CCCOC(=O)COC(=O)c1ccccc1NC(=O)c1ccccc1	-1	-8	7	63	5	-3
Clc1cccc(Cl)c1Cn1cnc2c(N3CCCCCC3)ncnc21	11	1	4	76*	-12	1
O=C(COc1cccc(Cl)c1)N/N=C\c1cc2ccccc2nc1Cl	4	-8	-2	78*	-25	1
Cc1c(C(=O)N2CCCCC2)c(S(=O)(=O)NCc2ccc(Cl)cc2)c(C)n1C	-3	5	-2	nt	nt	4
Cc1cc(C(=O)COC(=O)Cc2n[nH]c(=O)c3ccccc23)c(C)n1-c1ccc2c(c1)OCO2	-1	-3	3	85*	-7	0
COc1ccc(Nc2nc(N3CCCCC3)c3ccccc3n2)cc1	5	-4	-4	82*	-2	7
O=C(Cn1c(COc2ccccc2)nc2ccccc21)Nc1cc(Cl)ccc1Cl	4	-8	2	82*	-6	3

Bioassay records as filed in PubChem BioAssay.
